Reference: ChEMBL document CHEMBL4842312, “Phenoxazine nucleoside derivatives with a multiple activity against RNA and DNA viruses” (Eur J Med Chem, 2021)

What was measured:
[1] = system: SARS-CoV-2; test: Antiviral activity against SARS COV-2 infected in monkey vero cells assessed as reduction in virus-induced cytopathic effect preincubated with virus for 1 hr followed by cell infection and measured after 5 days by microscopic analysis; type: functional, organism-based; details: Severe acute respiratory syndrome coronavirus 2, Vero
[2] = system: Vero; test: Cytotoxicity in African green monkey Vero cells assessed as reduction in cell viability measured after 5 days by resazurin dye based assay; details: chlorocebus sabaeus, vero, 120 h; time 5 day
How it was run: (§1)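 Cells (about 10⁵/well, 5% FBS) were added to two-fold compound dilutions (eight concentrations from 100 μM; DMSO control) and held 5 days at 36.5 °C in CO2. Medium was then replaced with resazurin (25 μg/mL) for 4 h and stopped with SDS. Fluorescence was read at Ex 525 / Em 580–640 nm, with background wells without resazurin subtracted. Done in two replicates; CC50 calculated.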

[3] = system: Powassan virus; test: Antiviral activity against Powassan virus infected in pig PEK cells assessed as reduction in virus plaque formation preincubated with virus for 1 hr followed by cell infection and measured after 1 hr by crystal violet staining based assay; type: functional, organism-based
[4] = system: Human betaherpesvirus 5; test: Antiviral activity against Human cytomegalovirus AD169; type: functional, organism-based; details: Human betaherpesvirus 5, AD169
How it was run: (§2)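 Confluent HEL cultures received 100 CCID50 or 20 PFU of virus, with 2 h adsorption before inoculum removal. Cells were then incubated with compound from 100 μM downward. Cytopathicity or plaques were scored once untreated infected controls reached completion.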

[5] = system: Human alphaherpesvirus 3; test: Antiviral activity against thymidine kinase deficient Varicella zoster virus; type: functional, organism-based; how it was run: as §2
[6] = Selectivity index, ratio of CC50 for African green monkey Vero cells to EC50 for Antiviral activity against Chikungunya virus infected in African green monkey Vero cells; type: toxicity; details: read-out: Ratio CC50/EC50
[7] = system: HEp-2; test: Cytotoxicity in human Hep2 cells assessed as reduction in cell viability measured after 3 days by beckman coulter counting method; type: functional; details: HEp-2, 72 h, time 3 day
How it was run: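 Hep2 cells seeded at 5 × 10³ cells/well and allowed to grow 24 h, then exposed to compound dilutions starting at 100 μM for 3 days at 37 °C. Cell number measured by Coulter counter.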

[8] = system: Tick-borne encephalitis virus; test: Antiviral activity against Tick-borne encephalitis virus infected in pig PEK cells assessed as reduction in virus plaque formation preincubated with virus for 1 hr followed by cell infection and measured after 1 hr by crystal violet staining based assay; type: functional, organism-based
[9] = Selectivity index, ratio of CC50 for human HEL cells to EC50 for antiviral activity against thymidine kinase positive Varicella zoster virus; type: toxicity; details: read-out: Ratio CC50/EC50
[10] = Cytotoxicity in pig PEK cells assessed as reduction in cell viability measured after 5 days by resazurin dye based assay; design: species or system Sus scrofa, Kidney; details: 120 h, time 5 day; how it was run: as §1
[11] = system: Influenza A virus; test: Antiviral activity against Influenza A virus (H1N1) infected in MDCK cells assessed as reduction in cytopathic effect preincubated with cells for 1 hrs followed by viral addition and measured after 24 hrs by Reed-Muench method; type: functional, organism-based
How it was run: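 MDCK monolayers were pre-incubated 1 h at 37 °C with 3-fold compound dilutions (from 2 mg/mL DMSO stock), then infected at MOI 1 for 24 h. Supernatant yield was titrated by 10-fold dilutions on fresh MDCK for 72 h. Titre was read by hemagglutination with 1% chicken erythrocytes and calculated by Reed-Muench as TID50 per 100 μL.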

[12] = system: MDCK; test: Cytotoxicity in dog MDCK cells assessed as reduction in cell viability measured after 3 days by beckman coulter counting method; type: cell-based, Canis lupus familiaris; details: mdck, 72 h, time 3 day
How it was run: (§3)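 Cells were seeded at 5 × 10³/well, grown 24 h, then exposed to compound from 100 μM downward for 3 days at 37 °C. Cell number was counted with a Coulter counter.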

[13] = system: Human betaherpesvirus 5; test: Antiviral activity against Human cytomegalovirus Davis; type: functional, organism-based; details: Human betaherpesvirus 5, Davis; how it was run: as §2
[14] = system: Respiratory syncytial virus; test: Antiviral activity against Respiratory syncytial virus assessed as reduction in virus-induced cytopathic effect by MTS assay; type: functional, organism-based; details: human respiratory syncytial virus
[15] = Selectivity index, ratio of CC50 for human HEL cells to EC50 for antiviral activity against thymidine kinase deficient Varicella zoster virus; type: toxicity; details: read-out: Ratio CC50/EC50
[16] = system: Chikungunya virus; test: Antiviral activity against Chikungunya virus infected in African green monkey Vero cells assessed as reduction in virus plaque formation preincubated with virus for 1 hr followed by cell infection and measured after 1 hr by crystal violet staining based assay; type: functional, organism-based
[17] = system: HEL; test: Cytotoxicity against human HEL cells assessed as reduction in cell viability measured after 3 days by beckman coulter counting method; type: cell-based; details: 72 h, time 3 day; how it was run: as §3
[18] = system: Human alphaherpesvirus 3; test: Antiviral activity against thymidine kinase positive Varicella zoster virus; type: functional, organism-based; how it was run: as §2
[19] = Selectivity index, ratio of CC50 for pig PEK cells to EC50 for Antiviral activity against Powassan virus infected in pig PEK cells; type: toxicity, cell-based; details: read-out: Ratio CC50/EC50
[20] = system: Omsk hemorrhagic fever virus; test: Antiviral activity against Omsk hemorrhagic fever virus infected in pig PEK cells assessed as reduction in virus plaque formation preincubated with virus for 1 hr followed by cell infection and measured after 1 hr by crystal violet staining based assay; type: functional, organism-based
[21] = Selectivity index, ratio of CC50 for pig PEK cells to EC50 for Antiviral activity against Omsk hemorrhagic fever virus infected in pig PEK cells; type: toxicity, cell-based; details: read-out: Ratio CC50/EC50
[22] = Selectivity index, ratio of CC50 for pig PEK cells to EC50 for Antiviral activity against Tick-borne virus encephalitis infected in pig PEK cells; type: toxicity, cell-based; details: read-out: Ratio CC50/EC50
[23] = system: Human alphaherpesvirus 3; test: Antiviral activity against Varicella zoster virus assessed as inhibition of viral replication; type: functional, organism-based

| SMILES | EC50 [1] | CC50 [2] | EC50 [3] | EC50 [4] | EC50 [5] | selectivity ratio [6] | CC50 [7] | EC50 [8] | CC50 [10] | EC50 [11] | CC50 [12] | EC50 [13] | EC50 [14] | EC50 [16] | CC50 [17] | EC50 [18] | selectivity ratio [19] | selectivity ratio [22] | also measured |
| --- | --- | --- | --- | --- | --- | --- | --- | --- | --- | --- | --- | --- | --- | --- | --- | --- | --- | --- | --- |
| COc1ccc(C(OC[C@H]2O[C@@H](n3cc4c(nc3=O)Nc3c(OCCN)cccc3O4)[C@H](O)[C@@H]2O)(c2ccccc2)c2ccc(OC)cc2)cc1 | > 100 µM | > 100 µM |  |  |  |  |  |  |  |  |  |  |  |  |  |  |  |  |  |
| CCCCCCCCCCOc1ccc2c(c1)N(C)c1nc(=O)n([C@H]3C[C@H](O)[C@@H](CO)O3)cc1O2 | > 100 µM | 59 µM | 0.45 µM | > 20 µM | 15.1 µM | 83 | > 100 µM | 5.4 µM | 79 µM | 23 µM | > 40 µM | 20 µM | > 100 µM | 0.71 µM | > 100 µM | 10.7 µM |  |  | selectivity ratio [9]: > 11; selectivity ratio [15]: > 6 |
| COc1ccc(C(OCCOCn2cc3c(nc2=O)Nc2ccccc2O3)(c2ccccc2)c2ccc(OC)cc2)cc1 | > 100 µM | > 100 µM | 21 µM | > 100 µM | > 100 µM |  | > 100 µM | 36 µM | > 100 µM | 14 µM | > 100 µM | > 100 µM | > 100 µM | > 50 µM | > 100 µM | > 100 µM | > 5 | > 2 | EC50 [20]: 21.4 µM; selectivity ratio [21]: > 4 |
| CN1c2ccccc2Oc2cn([C@H]3C[C@H](O)[C@@H](CO)O3)c(=O)nc21 | > 100 µM | > 100 µM | > 50 µM | > 100 µM | > 100 µM |  | > 100 µM | 40 µM | > 100 µM |  | > 100 µM | > 100 µM | > 100 µM | > 50 µM | > 100 µM | > 100 µM |  |  |  |
| CN1c2ccccc2Oc2cn(COCCO)c(=O)nc21 | > 100 µM | > 100 µM | 13.5 µM | > 100 µM | > 100 µM | > 6 | > 100 µM | 16 µM | > 100 µM | 33 µM | > 100 µM | > 100 µM | > 100 µM | 15 µM | > 100 µM | > 100 µM | > 7 | > 6 | EC50 [20]: 4.5 µM; selectivity ratio [21]: > 22 |
| CCCCCCCCOc1ccc2c(c1)N(C)c1nc(=O)n([C@H]3C[C@H](O)[C@@H](CO)O3)cc1O2 | > 100 µM | > 100 µM | 13.3 µM | > 100 µM | > 100 µM | > 4 | > 100 µM | 22 µM | > 100 µM | 104 µM | > 100 µM | > 100 µM | > 100 µM | 23.8 µM | > 100 µM | 8.7 µM | > 7 | > 4 | selectivity ratio [9]: 74 |
| CCCCCCCCCOc1ccc2c(c1)N(C)c1nc(=O)n([C@H]3C[C@H](O)[C@@H](CO)O3)cc1O2 | > 100 µM | > 100 µM | 2.4 µM | > 100 µM | > 20 µM | > 15 | > 100 µM | 2.53 µM | > 100 µM | 35 µM | > 100 µM | > 100 µM | > 100 µM | 6.3 µM | > 100 µM | > 20 µM | > 42 | > 40 |  |
| Nc1nc2c(ncn2COCCO)c(=O)[nH]1 [ACYCLOVIR] |  |  |  |  |  |  |  |  |  |  |  |  |  |  | > 300 µM |  |  |  | EC50 [23]: 0.009 µM |
| Nc1ccn(C[C@@H](CO)OCP(=O)(O)O)c(=O)n1 [CIDOFOVIR] |  |  |  |  |  |  |  |  |  |  |  | 0.61 µM |  |  | > 300 µM |  |  |  |  |
| Nc1nc(O)c2ncn(COC(CO)CO)c2n1 [GANCICLOVIR] |  |  |  | 19 µM |  |  |  |  |  |  |  | 1.79 µM |  |  | > 300 µM |  |  |  |  |
| O=c1nc(NO)ccn1[C@@H]1O[C@H](CO)[C@@H](O)[C@H]1O [N-HYDROXYCYTIDINE] | 7.4 µM | > 100 µM |  |  |  |  |  |  |  |  |  |  |  |  |  |  |  |  |  |
| CCC(CC)O[C@@H]1C=C(C(=O)O)C[C@H](N)[C@H]1NC(C)=O [OSELTAMIVIR CARBOXYLATE] |  |  |  |  |  |  |  |  |  | 2.9 µM | > 100 µM |  |  |  |  |  |  |  |  |
| NC(=O)c1ncn([C@@H]2O[C@H](CO)[C@@H](O)[C@H]2O)n1 [RIBAVIRIN] |  |  |  |  |  |  | 250 µM |  |  |  |  |  | 2 µM |  |  |  |  |  |  |
